From PMC4935665 (Journal of bone and mineral research : the official journal …, 2016)

How the values were obtained:
rats = details: daily injection 20 nmol/kg sc; cited from earlier work
cynomolgus monkeys = assay: Single SC injection in cynomolgus monkeys, serum Ca; assay type: in vivo, cynomolgus monkey; details: SC 10 nmol/kg
In short: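 Normal cynomolgus monkeys receive SC injections in two experiments, with serum Ca followed after injection. In experiment 1, animals get vehicle or test peptide at 0.25, 0.5 or 1.0 nmol/kg, three animals per dose.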

in vivo = details: rat, iv, 24.3 nmol/kg
TPTX rats [1] = assay: Single IV injection in TPTX rats, serum Ca and Pi; assay type: in vivo, rat; details: for time for sPi to return to vehicle-control levels: single IV 24.3 nmol/kg; for sCa response versus sham-control level: single IV 24.3 nmol/kg (highest dose); for duration of modest, transient sCa increase and sPi decrease: single IV, dose 80-fold higher than that used for LA-PTH
TPTX rats [2] = assay type: in vivo, rat; details: once daily SC 9 nmol/kg
[3] = rat, in vivo, iv
[4] = human, in vivo; cited from earlier work
HP patients = details: cited from earlier work
[5] = HP patients, single SC injection

half-life (in vivo) [min]	Molecule	serum calcium or phosphorus (rats)	efficacy for elevating sCa compared with PTH(1–84) (cynomolgus monkeys; n = 3)	time for sPi to return to vehicle-control levels (TPTX rats [1]) [h]	sCa response versus sham-control level (TPTX rats [1])	duration of modest, transient sCa increase and sPi decrease (TPTX rats [1]) [h]	lumbar and femur BMD (TPTX rats [2])	sCa versus vehicle-injected TPTX rats (TPTX rats [2])	sPi versus vehicle-injected TPTX rats (TPTX rats [2])	trabecular number at the distal femur (TPTX rats [2])	serum half-life t1/2 [3] [min]	true serum half-life in the blood [4]	time for sCa to return to vehicle-control levels (cynomolgus monkeys) [h]	peak sCa level (cynomolgus monkeys; n = 2)	time for mean serum Ca to return to pre-dose, hypocalcemic levels (HP patients; [5]) [h]	time of peak sCa levels post-administration (HP patients; [5]) [h]	serum half-life times (HP patients; human, in vivo, sc)	subjects with hypercalcemia at peak times (HP patients; human, in vivo, sc) [%]
7.8	CC[C@H](C)[C@H](NC(=O)[C@H](CCC(=O)O)NC(=O)[C@H](CO)NC(=O)[C@@H](NC(=O)[C@@H](N)CO)C(C)C)C(=O)N[C@@H](CCC(N)=O)C(=O)N[C@@H](CC(C)C)C(=O)N[C@@H](CCSC)C(=O)N[C@@H](Cc1c[nH]cn1)C(=O)N[C@@H](CC(N)=O)C(=O)N[C@@H](CC(C)C)C(=O)NCC(=O)N[C@@H](CCCCN)C(=O)N[C@@H](Cc1c[nH]cn1)C(=O)N[C@@H](CC(C)C)C(=O)N[C@@H](CC(N)=O)C(=O)N[C@@H](CO)C(=O)N[C@@H](CCSC)C(=O)N[C@@H](CCC(=O)O)C(=O)N[C@@H](CCCNC(=N)N)C(=O)N[C@H](C(=O)N[C@@H](CCC(=O)O)C(=O)N[C@@H](Cc1c[nH]c2ccccc12)C(=O)N[C@@H](CC(C)C)C(=O)N[C@@H](CCCNC(=N)N)C(=O)N[C@@H](CCCCN)C(=O)N[C@@H](CCCCN)C(=O)N[C@@H](CC(C)C)C(=O)N[C@@H](CCC(N)=O)C(=O)N[C@@H](CC(=O)O)C(=O)N[C@H](C(=O)N[C@@H](Cc1c[nH]cn1)C(=O)N[C@@H](CC(N)=O)C(=O)N[C@@H](Cc1ccccc1)C(=O)O)C(C)C)C(C)C [PTH(1–34)]	little or no change	even less effective	≤ 10	failed to attain the sCa levels seen in the sham-control animals	< 6												
	PTH(1–84): human parathyroid hormone, produced recombinantly			≤ 10	failed to attain the sCa levels seen in the sham-control animals	< 6	significantly increased	no persistent increase	only marginal reductions	significantly increased	5.4	five minutes or less	≤ 24	~ 11.4 mg/dL	≤ 24	~7	two to three hours	71
